For data set [1], the system named is Staphylococcus aureus. The data set can be described thus: Antibacterial activity against methicillin-resistant Staphylococcus aureus clinical isolate 2 incubated for 16 hrs by broth microdilution method in presence of thiourea. Format: functional, organism-based.
In data set [2] the test system is Staphylococcus aureus. The data set can be described thus: Antibiofilm activity against methicillin-resistant Staphylococcus aureus BAA-1707 assessed as biofilm eradication incubated for 24 hrs by CBD assay. Type of data set: functional. The method, boiled down:
(§1)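 Calgary Biofilm Device: pegs inoculated with mid-log culture diluted 1,000-fold in TSB + 0.5% glucose, 24 h 37 °C; washed pegs challenged with 2-fold dilutions 24 h 37 °C; pegs moved to fresh TSBG 24 h; MBEC = lowest concentration leaving no turbidity; 2–6 independent experiments.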

Data set [3] relates to Mycobacterium tuberculosis. Nature of the data set: Antibacterial activity against Mycobacterium tuberculosis H37Ra ATCC 25177 after 7 days by two-fold serial dilution method. The following applies: H37Ra ATCC 25177, 168 h. Type of data set: functional.
The subject of data set [4] is Staphylococcus epidermidis. The data set can be described thus: Antibacterial activity against methicillin-resistant Staphylococcus epidermidis ATCC 35984 assessed as biofilm eradication incubated for 24 hrs by CBD assay. Format: functional. The following applies: for MBC: Staphylococcus epidermidis, ATCC 35984, 24 h. The method, boiled down:
as §1

Data set [5] concerns Staphylococcus epidermidis. The data set can be described thus: Antibacterial activity against Staphylococcus epidermidis ATCC 12228 incubated for 16 to 20 hrs by broth microdilution method. Type of data set: functional. (In broth dilution the organism is exposed to a series of concentrations in liquid medium.)
Data set [6] relates to Staphylococcus aureus. Nature of the data set: Antibacterial activity against methicillin-resistant Staphylococcus aureus clinical isolate 2 incubated for 16 hrs by broth microdilution method in presence of Cu2+. Format: functional. The note with it: isolate 2, 16 h.
A short description of data set [7]: Metal chelating activity assessed as insoluble Cu2+-compound complex formation by UV-vis spectroscopic analysis. Type of data set: physicochemical. The method, boiled down: (§2)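 UV-vis monitoring after adding 0.5 equivalents CuSO4 or ammonium iron(II) sulfate to stirred 10 mM ligand in DMSO; Cu stoichiometry from free ligand remaining after 2 h room-temperature stirring with varying CuSO4 in methanol, filtered, redissolved in DMSO, A440 against calibration curve.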

The nature of data set [8]: Induction of hemolysis in human RBC at 200 uM incubated for 1 hr. Format: cell-based, Erythrocyte. The following applies: red blood cells, read-out: Activity. In a few lines:
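Human RBCs (EDTA), washed three times in Tris-buffered saline pH 7.2; 2% hRBC with compound at final 200 µM, 1 h 37 °C; supernatant OD405; % hemolysis relative to DMSO (0%) and Triton X (100%).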

Data set [9] concerns Enterococcus faecium. The data set can be described thus: Antibacterial activity against vancomycin-resistant Enterococcus faecium ATCC 700221 incubated for 16 to 18 hrs by broth microdilution method. Format: functional.
The subject of data set [10] is Staphylococcus aureus. The data set can be described thus: Antibiofilm activity against methicillin-resistant Staphylococcus aureus isolate 2 assessed as biofilm eradication incubated for 24 hrs by CBD assay. Type of data set: functional. The following applies: for MBC: Staphylococcus aureus, isolate 2, 24 h. The method, boiled down: as §1
Data set [11] concerns HeLa. Nature of the data set: Cytotoxicity against human HeLa cells after 24 hrs by LDH release assay. Type of data set: cell-based. The method, boiled down: (§3)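 HeLa in DMEM + 10% FBS, 37 °C 5% CO2, at 70–80% confluence treated with 25, 50, 100 µM for 24 h; DMSO vehicle; Triton X-100 2% v/v max-LDH control, medium-only negative; supernatant with LDH reaction mix 30 min room temperature, stopped, absorbance 490 nm.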

Data set [12] can be described thus: Metal chelating activity assessed as soluble Fe2+-compound complex formation by UV-vis spectroscopic analysis. Format: physicochemical. The method, boiled down:
as §2

In data set [13] the test system is Staphylococcus aureus. Nature of the data set: Antibacterial activity against methicillin-resistant Staphylococcus aureus clinical isolate 2 incubated for 16 hrs by broth microdilution method in presence of ascorbic acid. Format: functional, organism-based.
For data set [14], the system named is Staphylococcus aureus. The data set can be described thus: Antibacterial activity against methicillin-resistant Staphylococcus aureus clinical isolate 2 incubated for 16 hrs by broth microdilution method in presence of MnTBAP. Type of data set: functional, organism-based.
The test system of data set [15] is Staphylococcus aureus. Nature of the data set: Antibiofilm activity against methicillin-resistant Staphylococcus aureus BAA-44 assessed as biofilm eradication incubated for 24 hrs by CBD assay. Format: functional. The method, boiled down:
as §1

Data set [16] deals with Staphylococcus aureus. The data set can be described thus: Antibacterial activity against Staphylococcus aureus ATCC 25923 incubated for 16 to 20 hrs by broth microdilution method. Type of data set: functional.
Data set [17] relates to Staphylococcus aureus. Nature of the data set: Antibacterial activity against methicillin-resistant Staphylococcus aureus clinical isolate 2 incubated for 16 hrs by broth microdilution method in presence of Fe2+. Type of data set: functional. The note with it: isolate 2, 16 h.
Data set [18] has as its system Enterococcus faecium. The data set can be described thus: Antibiofilm activity against […]-resistant Enterococcus faecium ATCC 700221 assessed as biofilm eradication incubated for 24 hrs by CBD assay. Format: functional. The following applies: for MBC: Enterococcus faecium, ATCC 700221, 24 h. In a few lines:
as §1

Data set [19] has as its system Staphylococcus epidermidis. Nature of the data set: Antibacterial activity against methicillin-resistant Staphylococcus epidermidis ATCC 35984 incubated for 16 to 18 hrs by broth microdilution method. Type of data set: functional.
Data set [20] in a line: Metal chelating activity assessed as soluble Cu2+-compound complex formation by UV-vis spectroscopic analysis. Format: physicochemical. In a few lines:
as §2

For data set [21], the system named is Staphylococcus epidermidis. The data set can be described thus: Antibacterial activity against Staphylococcus epidermidis ATCC 12228 incubated for 16 to 18 hrs by broth microdilution method. Type of data set: functional.
Data set [22] deals with Staphylococcus aureus. Nature of the data set: Antibacterial activity against methicillin-resistant Staphylococcus aureus BAA-1707 incubated for 16 to 18 hrs by broth microdilution method. Type of data set: functional.
Data set [23] deals with Staphylococcus aureus. The data set can be described thus: Antibacterial activity against methicillin-resistant Staphylococcus aureus BAA-44 incubated for 16 to 18 hrs by broth microdilution method. Format: functional.
Data set [24] concerns HeLa. Nature of the data set: Cytotoxicity against human HeLa cells assessed as cell death at 50 uM after 24 hrs by LDH release assay. Format: cell-based. In a few lines:
as §3

The nature of data set [25]: Aqueous solubility of compound in media after 16 hrs. Format: physicochemical.
Data set [26] deals with Staphylococcus epidermidis. The data set can be described thus: Antibiofilm activity against methicillin-resistant Staphylococcus epidermidis ATCC 35984 assessed as biofilm eradication at 0.1 to 10 uM incubated for 24 hrs by live/dead staining-based fluorescence microscopic analysis. Format: functional, organism-based. In a few lines: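 MRSE 35984 mid-log culture diluted 1:1,000, biofilm grown 24 h at 37 °C on glass dish, saline wash, treated in fresh media 0.1, 1, 10 µM for 24 h at 37 °C; DMSO negative control; Live/Dead stain 15 min dark, paraformaldehyde fixed, fluorescence microscopy.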

Data set [27] has as its system Staphylococcus epidermidis. Nature of the data set: Antibiofilm activity against methicillin-resistant Staphylococcus epidermidis ATCC 35984 assessed as reduction in persister cells level within biofilms MBEC incubated for 24 hrs by CBD assay. Format: functional. Also on record: scale not given: the % may be the effect or the level left. The method, boiled down:
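After CBD challenge and recovery, pegs sonicated 30 min in PBS and plated to count viable biofilm cells (CFU/mL) at and below MBEC.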

The test system of data set [28] is Staphylococcus aureus. The data set can be described thus: Antibacterial activity against methicillin-resistant Staphylococcus aureus clinical isolate 2 incubated for 16 to 18 hrs by broth microdilution method. Format: functional.
For data set [29], the system named is HeLa. The data set can be described thus: Cytotoxicity against human HeLa cells assessed as induction of cell death at 100 uM after 24 hrs by LDH release assay. Type of data set: cell-based. In a few lines: as §3
Data set [30] concerns Staphylococcus aureus. Nature of the data set: Antibacterial activity against methicillin-resistant Staphylococcus aureus clinical isolate 2 incubated for 16 hrs by broth microdilution method. Format: functional. The following applies: isolate 2, 16 h.
Data set [31] in a line: Dissociation constant, pKa of compound. Format: physicochemical.

SMILES strings stand for the structures. In brackets after ≈: the same amount, converted by molar mass. Activity calls are given as the source filed them. No cut-off for these calls is given here.

As usually defined, the MIC is the least concentration at which growth counts as inhibited. In general, IC50 refers to the concentration needed to halve the response being measured. On to `Oc1c(Br)cc(Br)c2nc3ccccc3nc12`, for which the result in data set [1], in data set [13] and in data set [14] was Active. In addition, the MBEC in [2] was 375 µM; in [4], 250 µM; in data set [10] it was 93.8 µM; in [15], 188 µM. Also, the MBC stood at 62.5 µM (≈ 22.1 µg/mL) in data set [2] (Staphylococcus aureus, BAA-1707, 24 h); 23.5 µM (≈ 8.32 µg/mL) in data set [4]; 15.6 µM (≈ 5.52 µg/mL) in data set [10]; 62.5 µM (≈ 22.1 µg/mL) in data set [15] (Staphylococcus aureus, BAA-44, 24 h). Further, the MIC in data set [3] came out at 25 µM (≈ 8.85 µg/mL); in data set [5] it was 0.27 µg/mL (≈ 0.763 µM); in data set [6] it was 75 µM; in data set [9], 6.25 µM (≈ 2.21 µg/mL); in data set [16] it was 0.78 µM (≈ 0.276 µg/mL); in data set [17], 3.13 µM. Moreover, the outcome in data set [7] and in data set [12] was Active. Further, the hemolysis at 1 h, 200 µM in [8] was at most 1%. Besides, the IC50 in [11] was above 100 µM.

`Cc1ccc2c(Br)cc(Br)c(O)c2n1` [BROQUINALDOL]: the results for the MBEC in data set [18], in [4] and in data set [10] were 1.5 µM, 93.8 µM and 188 µM, respectively. In addition, the MBC turned out to be 2 µM (≈ 0.634 µg/mL) in [18], 9.38 µM (≈ 2.97 µg/mL) in data set [4] and 23.5 µM (≈ 7.45 µg/mL) in data set [10]. Besides, the MIC in [3] stood at 25 µM (≈ 7.92 µg/mL); in data set [19], 0.3 µM (≈ 0.0951 µg/mL); in data set [21], 0.78 µM (≈ 0.247 µg/mL); in [9], 2.35 µM (≈ 0.745 µg/mL); in [22], 0.78 µM (≈ 0.247 µg/mL); in [23], 0.78 µM (≈ 0.247 µg/mL). Also, the result in data set [20] and in [12] was Active. Besides, the IC50 in [11] is above 100 µM.

A word on the solubility: it is the concentration that dissolves in the medium under given conditions. As to `Oc1c(Br)cc(I)c2nc3cc(Cl)c(Cl)cc3nc12`, the MBEC came out at 0.2 µM in [18], 2.35 µM in data set [4] and 9.38 µM in data set [10]. Also, the MBC in data set [18] was found to be 0.2 µM (≈ 0.094 µg/mL); in data set [4], 1.56 µM (≈ 0.733 µg/mL); in data set [10], 3.13 µM (≈ 1.47 µg/mL). Further, the Activity entry in data set [24] is “Non-toxic”; in data set [27] it was above 99.99%; in [29], 70%. The MIC in data set [3] amounted to 12.5 µM (≈ 5.87 µg/mL); in data set [6], 100 µM; in data set [19] it was 3.13 µM (≈ 1.47 µg/mL); in [21], 0.1 µM (≈ 0.047 µg/mL); in data set [9], 0.1 µM (≈ 0.047 µg/mL); in [28], 3.13 µM (≈ 1.47 µg/mL). The MIC was 0.3 µM (≈ 0.141 µg/mL) in data set [22], 3.13 µM (≈ 1.47 µg/mL) in data set [23] and 6.25 µM (≈ 2.94 µg/mL) in data set [30]. In addition, in [25], the concentration in solution (solubility at 16 h) was 200 µM (≈ 94 µg/mL). The result in [26] was Active. The hemolysis at 1 h, 200 µM in [8] was determined as 2.7%. In addition, the IC50 in [11] was above 50 µM.

The term pKa denotes the pH at which an ionisable group is half protonated. Turning to `Oc1ccc(Br)c2nc3cc(Cl)c(Cl)cc3nc12`, the MBEC in [18] was 25 µM; in [4], 100 µM. In addition, the MBC in [18] amounted to 100 µM (≈ 34.4 µg/mL); in [4] it was 37.5 µM (≈ 12.9 µg/mL). Besides, the minimum inhibitory concentration (MIC) in data set [3] is 3.13 µM (≈ 1.08 µg/mL); in data set [19], 1.56 µM (≈ 0.537 µg/mL); in data set [21], 3.13 µM (≈ 1.08 µg/mL); in data set [9], 6.25 µM (≈ 2.15 µg/mL); in [28], 0.78 µM (≈ 0.268 µg/mL); in data set [22], 0.3 µM (≈ 0.103 µg/mL). The MIC was determined as 1.17 µM (≈ 0.402 µg/mL) in [23] and 0.78 µM (≈ 0.268 µg/mL) in data set [30]. The molecule further came in with a solubility at 16 h in data set [25] of 200 µM (≈ 68.8 µg/mL). In addition, the pKa in data set [31] amounted to 8.42. Moreover, the hemolysis at 1 h, 200 µM in data set [8] worked out at 2.7%. The same molecule came in with a half-inhibitory concentration (IC50) in data set [11] above 100 µM.

The values above are taken from ChEMBL document CHEMBL3813699, “Structure-Activity Relationships of a Diverse Class of Halogenated Phenazines That Targets Persistent, Antibiotic-Tolerant Bacterial Biofilms and Mycobacterium tuberculosis” (J Med Chem, 2016).
